According to PMC3254253 (Bioorganic & Medicinal Chemistry, 2011):

Columns and labels:
[1] = target: T1, full length murine FXR (Mus musculus, UniProt Q60641); assay: FXR reporter gene; assay type: cell-based; conditions: HEK293 cells, increasing concentrations (0–100 μM)
T1 sequence (Q60641 1-488): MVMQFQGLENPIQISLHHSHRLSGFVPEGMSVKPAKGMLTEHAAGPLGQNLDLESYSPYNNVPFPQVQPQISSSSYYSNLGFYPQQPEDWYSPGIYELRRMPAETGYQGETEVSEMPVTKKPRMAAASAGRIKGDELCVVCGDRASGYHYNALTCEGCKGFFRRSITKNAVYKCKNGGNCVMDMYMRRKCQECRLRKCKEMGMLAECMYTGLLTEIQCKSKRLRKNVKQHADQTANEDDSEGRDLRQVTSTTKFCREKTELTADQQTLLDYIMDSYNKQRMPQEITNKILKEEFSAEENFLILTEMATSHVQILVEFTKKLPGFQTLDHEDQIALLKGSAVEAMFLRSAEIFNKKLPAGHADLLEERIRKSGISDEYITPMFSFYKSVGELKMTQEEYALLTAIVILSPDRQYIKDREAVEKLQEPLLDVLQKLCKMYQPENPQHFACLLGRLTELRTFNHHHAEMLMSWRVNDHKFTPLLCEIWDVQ
T1 sequence (P28700 1-467 partner): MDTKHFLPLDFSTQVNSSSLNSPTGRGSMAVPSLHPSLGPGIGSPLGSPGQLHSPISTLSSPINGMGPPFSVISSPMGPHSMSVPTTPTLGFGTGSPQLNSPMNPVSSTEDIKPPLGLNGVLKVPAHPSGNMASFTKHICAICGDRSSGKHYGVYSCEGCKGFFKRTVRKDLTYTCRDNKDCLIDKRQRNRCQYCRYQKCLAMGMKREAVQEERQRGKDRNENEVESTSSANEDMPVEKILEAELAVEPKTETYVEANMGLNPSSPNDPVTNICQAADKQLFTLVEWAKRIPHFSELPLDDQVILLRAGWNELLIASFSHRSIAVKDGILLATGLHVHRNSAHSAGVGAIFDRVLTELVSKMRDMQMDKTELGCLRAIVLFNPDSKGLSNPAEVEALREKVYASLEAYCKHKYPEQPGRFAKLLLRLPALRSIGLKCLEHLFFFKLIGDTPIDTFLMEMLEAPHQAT

[2] = test system: CYP7A1 mRNA; assay: Expression of CYP7A1 mRNA; assay type: cell-based; conditions: HepG2 cells, 50 μM, 6 h, DMEM with 10% FCS; fold of control (0.1% DMSO)
Method in brief: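 HepG2 cells were grown in DMEM with 10% FBS, 1% glutamine, penicillin/streptomycin and amphotericin B. They were then exposed in the same medium to test compound or positive control at 50 μM (DMSO 0.1% final) for 6 h. Total RNA (900 ng) was reverse-transcribed with oligo d(T)16 primers. SYBR Green qPCR measured CYP7A1, normalised to β2-microglobulin.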

| FXR agonism in reporter assay (result in words) [1] | levels of CYP7A1 mRNA [2] | Structure (SMILES) |
| --- | --- | --- |
| dose–dependent FXR-agonism | significantly decreased | COc1ccc(N2CCN(C[C@H](O)COc3cc4c(c5c3CCCC5)CCCC4)CC2)cc1 [Compound 19] |
| dose–dependent FXR-agonism | significantly decreased | CCCCc1ccc([C@@H](CC(=O)c2ccccc2)c2ccccc2)cc1 [Compound 20] |
